The source made the active and inactive calls. The calls are words filed in the database; no cut-off is given here.
Tests used:
DU-145 [1] = assay: Induction of AGT ablation in human DU145 cells assessed as [benzene-3H]-O6-benzylguanine binding at 80 uM after 2 hrs; type: functional
Outline: (§1)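 DU145 human prostate carcinoma cells (about 42,000 AGT molecules/cell) were treated with 80 μM agent for 2 h or 4 h. Remaining AGT level was then measured relative to untreated cells.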

DU-145 [2] = assay: Ratio of laromustine IC50 for compound IC50 for human DU145 cells expressing AGT; type: functional
EMT6 [3] = assay: Cytotoxicity against mouse AGT negative EMT6 cells under aerobic conditions after 4 to 24 hrs by clonogenic assay; type: functional, cell-based; details: for CC50: read-out: LC50 (the source's name)
Outline: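 Murine mammary carcinoma cells lacking AGT expression were exposed to graded concentrations for short (4 h) or long (24 h) periods. LC50 was taken from cytotoxicity curves.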

EMT6 [4] = assay: Ratio of laromustine IC50 for compound IC50 for mouse AGT negative EMT6 cells; type: functional
DU-145 [5] = assay: Cytotoxicity against human DU145 cells expressing AGT at 10 to 80 uM after 4 hrs by clonogenic assay; type: functional, cell-based
Outline: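 DU145 human prostate carcinoma cells, which naturally express about 42,000 AGT molecules/cell, were exposed to graded drug concentrations for 4 h or 24 h. Cytotoxicity was expressed as LC50.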

[6] = Half life in 1 mM potassium phosphate buffer at pH 7.4 at 50 uM by spectrophotometric analysis; type: physicochemical
DU-145 [7] = assay: Cytotoxicity against human DU145 cells expressing AGT after 4 to 24 hrs by clonogenic assay; type: functional; details: read-out: LC50 (the source's name)
Outline: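 Human prostate carcinoma cells with natural AGT expression (42,000 molecules/cell) were exposed to graded concentrations for 4 h or 24 h. LC50 was read from cytotoxicity curves.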

DU-145 [8] = assay: Cytotoxicity against human DU145 cells expressing AGT after 4 to 24 hrs by clonogenic assay in presence of 100 uM of AGT inhibitor O6-BG; type: functional, cell-based
Outline: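 DU145 cells (42,000 AGT molecules/cell) were pretreated with 100 μM O6-BG for 2 h, then exposed to graded drug concentrations. Cytotoxicity was then assessed.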

DU-145 [9] = assay: Induction of AGT ablation in human DU145 cells assessed as [benzene-3H]-O6-benzylguanine binding at 80 uM after 4 hrs; type: functional; outline: as §1
L1210 = assay: Binding affinity to mouse L1210 cell DNA assessed as DNA cross-linking activity at 10 to 50 uM using H33258 dye by rapid DNA renaturation assay; type: cell-based

Question: Which results are given for `CN(N=O)C(=O)N(N(CCCl)S(C)(=O)=O)S(C)(=O)=O`?
Answer: Activity (DU-145 [1]): >80%; Ratio IC50 (DU-145 [2]): >12; CC50 (EMT6 [3]): 0.7 µM; Ratio IC50 (EMT6 [4]): 12; Activity (DU-145 [5]): Active; half-life at 50 µM [6]: 10 min; CC50 (DU-145 [7]): 6.3 µM; Activity (DU-145 [8]): Active; Activity (DU-145 [9]): >90%; Activity (L1210): Active

Question: What does the source list for `CS(=O)(=O)NN(CCCl)S(C)(=O)=O` [VPN-4090CE]?
Answer: half-life at 50 µM [6]: 0.55 min; Activity (L1210): Active

Question: With `CN(N(C(=O)N(CCCl)N=O)S(C)(=O)=O)S(C)(=O)=O` as the compound, how does the Activity (DU-145 [1]) read?
Answer: The Activity was “Active”.

Question: What about the Activity (DU-145 [5]) of the same compound?
Answer: Its Activity is “Active”.

Question: And the half-life at 50 µM [6]?
Answer: Its half-life at 50 µM is 13.4 min.

Question: And the Activity (DU-145 [8])?
Answer: The Activity was “Active”.

Question: What about the Activity (DU-145 [9]) of the same compound?
Answer: Its Activity is “Active”.

Question: What about the Activity (L1210) of the same compound?
Answer: Its Activity is “Active”.

Question: Which CC50 (EMT6 [3]) does the source give for `CNC(=O)N(N(CCCl)S(C)(=O)=O)S(C)(=O)=O` [LAROMUSTINE] here?
Answer: Its CC50 is 8.3 µM.

Question: What about the Activity (DU-145 [5]) of the same compound?
Answer: Its Activity is “Active”.

Question: What about the CC50 (DU-145 [7]) of the same compound?
Answer: The CC50 was > 80 µM.

Question: What about the Activity (DU-145 [8]) of the same compound?
Answer: Its Activity is “Active”.

Question: And the Activity (L1210)?
Answer: The Activity was “Active”.

Question: Which IC50 (EMT6 [3]) does the source give for `CN(NS(C)(=O)=O)S(C)(=O)=O` here?
Answer: Its IC50 is 3 mM.

Question: And the CC50 (DU-145 [7])?
Answer: The CC50 was 1600 µM.
